Beta cell apopt – blocks beta cell apoptosis; INS-1E cytokine-induced death, ATP luminescence, 48 h; percent of positive-control rescue, neutral wells zero; protection from apoptosis, % (test concentration not listed); 0.8% of 300,000 active;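 active = Every replicate reaches about 75%, or at least half do and their mean reaches it too, limit read from the data; inconclusive = At least half of replicates reach the limit but their mean does not; inactive = Under half of replicates reach the limit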;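 note: 0% = cytokine-treated negative control wells and 100% = positive control rescue; higher means more ATP so stronger rescue from cytokine killing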
CSC inhib – blocks cancer stem cells. AID 2717. cancer stem cell-like cells viability, luminescence. 1.1% of 300,000 active. inhibition, % at 7.5 µM; in the data active = inhibition above about 75%; inconclusive = no clear call, values can overlap the other calls; tested in HMLE shEcad cells
NALP3 yeast inh – inhibitors of NALP3 inflammasome in yeast; Yeast reconstituted NLRP3/ASC/caspase-1, beta-gal luminescence, 24 h; inhibition, % at 10 µM; 0.39% of 330,000 active;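 active = inhibition of 50% or more; inactive = inhibition below 50%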;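 note: plate controls were induced DMSO wells for no effect and uninduced yeast grown without galactose for full effect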
T cruzi inh – blocks replication of Trypanosoma cruzi. T. cruzi beta-gal in NIH3T3, luminescence, 90 h. 1.4% of 300,000 active. inhibition, % (concentration not given with the values). AID 1885;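 active = mean inhibition across valid replicates above about 55%, limit read from the data; inconclusive = mean below that limit but half or more replicates reach it; inactive = mean below it, under half of replicates reach it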;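 note: signal also drops with host cell toxicity which is not excluded here; 0% = plate median of DMSO wells and 100% = zero luminescence signal; higher percent means less beta-gal luminescence so fewer parasites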
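System: NIH/3T3 fibroblasts plus reporter T. cruzi. Medium: DMEM plus 2% FBS. Probe or stimulus: 5000 reporter trypomastigotes per well. Compound: single 50 nL compound addition per well in DMSO. Incubation: co-culture of at least 90 h after 3 h attachment. Detection: GalScreen β-gal luminescence, detergent lysis, 60 min. Evaluation: parasite load inhibition, %.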
Calb FLC – affects C. albicans growth with fluconazole. C. albicans CaCi-2 (fluconazole-resistant clinical isolate) + fluconazole, Alamar Blue growth, 48 h. growth inhibition, % (concentration not given with the values). 0.57% of 300,000 active. AID 1979;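 active = growth inhibition above about 58% in most replicates, limit read from the data, passing the limit was not always enough; inconclusive = exactly half the replicates above a set limit; inactive = most replicates below a set limit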;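 note: all wells also contain fluconazole at 8 µg/ml as a sub-toxic cotreatment; 0% = median of DMSO wells and 100% = median of geldanamycin control wells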
Mdm2-MdmX inh – inhibitors of human Mdm2/MdmX interaction | inhibition, % at 8 µM | 3% of 330,000 active | SaOS-2 split-luciferase Mdm2/MdmX complementation, luminescence;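 active = inhibition of at least 50% at 8 µM in the primary screen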
Target sequence (O15151 whole entry, looked up): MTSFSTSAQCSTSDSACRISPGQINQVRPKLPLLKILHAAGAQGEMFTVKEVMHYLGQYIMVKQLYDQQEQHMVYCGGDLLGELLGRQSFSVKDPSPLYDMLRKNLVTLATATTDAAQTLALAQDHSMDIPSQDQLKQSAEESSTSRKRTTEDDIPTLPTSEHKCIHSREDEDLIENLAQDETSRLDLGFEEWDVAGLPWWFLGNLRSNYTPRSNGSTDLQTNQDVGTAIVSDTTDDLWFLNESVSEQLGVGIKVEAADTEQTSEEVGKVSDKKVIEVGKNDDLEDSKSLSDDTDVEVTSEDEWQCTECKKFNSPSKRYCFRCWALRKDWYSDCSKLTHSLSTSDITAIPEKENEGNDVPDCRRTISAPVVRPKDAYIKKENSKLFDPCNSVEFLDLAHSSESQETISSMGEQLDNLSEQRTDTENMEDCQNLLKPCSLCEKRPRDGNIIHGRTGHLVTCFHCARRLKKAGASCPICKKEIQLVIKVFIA
Target sequence (Q00987 whole entry, looked up): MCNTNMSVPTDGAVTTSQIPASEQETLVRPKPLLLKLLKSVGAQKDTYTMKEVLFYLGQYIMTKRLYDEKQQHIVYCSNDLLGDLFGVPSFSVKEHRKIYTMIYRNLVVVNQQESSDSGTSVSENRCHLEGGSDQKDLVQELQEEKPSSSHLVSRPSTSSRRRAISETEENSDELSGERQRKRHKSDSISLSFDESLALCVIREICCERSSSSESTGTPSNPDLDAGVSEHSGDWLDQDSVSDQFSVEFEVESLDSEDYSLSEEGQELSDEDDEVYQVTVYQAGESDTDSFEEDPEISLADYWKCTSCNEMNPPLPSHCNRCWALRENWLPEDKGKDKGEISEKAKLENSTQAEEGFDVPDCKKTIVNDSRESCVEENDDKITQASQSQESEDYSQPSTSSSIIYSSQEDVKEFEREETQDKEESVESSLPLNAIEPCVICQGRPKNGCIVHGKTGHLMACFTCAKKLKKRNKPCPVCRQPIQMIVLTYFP
Mdm2 MdmX conf – confirmation of human Mdm2/MdmX interaction inhibitors; shares compounds with Mdm2-MdmX inh; Mdm2-MdmX binding, luminescent assay; inhibition, % at 8 µM; 55% of 10,000 active; in the data active = inhibition above about 40%
Full FLuc ctr – full-length luciferase inhibition in Mdm2/MdmX counter-screen; shares compounds with Mdm2-MdmX inh; inhibition, % at 8 µM; SaOS-2 full-length luciferase counterscreen, luminescence; 77% of 6,200 active;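 active = mean inhibition at 8 µM reaching about 37%, which flags the compound as non-specific, limit read from the data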;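 note: p53-null SaOS-2 cells with luciferase driven by a doxycycline-inducible promoter; compound on cells about two nights before reading with doxycycline added after day one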
Active calls of the source: *; ? = inconclusive; . = no result given. A selection: hits, their analogues and other compounds. The true share with any hit is near 5.3%.

SMILES	Beta cell apopt	CSC inhib	NALP3 yeast inh	T cruzi inh	Calb FLC	Mdm2-MdmX inh	Mdm2 MdmX conf	Full FLuc ctr
COc1cc(C(c2c(C)[nH][nH]c2=O)c2c(C)[nH][nH]c2=O)cc(Br)c1OC	.	-14.6	20.1	-0.8	-6.3	9.3	.	.
CC(O)(c1ccccc1)C(c1ccccc1)C1CCCCN1 (centres undefined)	-1.2	-11.3	-4.5	1.9	-13.0	-12.1	.	.
COc1cc(/C=C/C(=O)c2ccc(NS(=O)(=O)c3ccc(C)cc3)cc2)ccc1OC(F)F	.	-7.2	25.3	42.0	6.3	92.2*	42.4*	61.8*
Cc1ccccc1CSc1[nH]c(=O)ncc1C	2.2	-10.4	9.3	2.8	3.2	3.1	.	.
CC(C)Cc1cc(C(=O)Nc2ccc(Br)cc2)no1	-6.5	5.0	-11.4	9.8	-2.7	-111.2	.	.
CN(C)S(=O)(=O)Oc1cccc(C(=O)Nc2ccccc2Cl)c1	8.0	2.8	10.9	2.3	23.1	-33.3	.	.
Cc1cccc(NC(=O)C(C)Sc2nc3ccccc3c(=O)n2CCCN2CCOCC2)c1 (centres undefined)	4.6	.	23.0	.	.	88.6*	70.5*	51.4*
COC(CNC(=O)C1CCN(S(=O)(=O)c2ccc3nc4c(c(C(=O)O)c3c2)CC(C)CC4)CC1)OC (centres undefined)	-4.9	-2.8	5.8	-5.4	4.6	4.7	.	.
O=C(Oc1ccnc2cc(Cl)ccc12)N1CCCCCC1	1.3	-4.8	35.7	12.2	11.1	67.1*	39.1	30.0
O=c1oc2cc(O)ccc2cc1S(=O)(=O)c1ccccc1	-8.7	5.9	-15.8	0.3	2.0	14.7	.	.
O=C(O)/C=C\C(=O)Nc1ccc(N2CCN(c3ccc(Cl)cc3)CC2)cc1	5.1	49.7	35.6	-7.5	-39.5	-23.6	.	.
O=C(Nc1ccc(Cl)cc1)Nc1nnc(CSCc2ccccc2Cl)s1	36.4	36.8	-0.7	-1.0	3.0	60.7*	15.4	.
COc1cc(C2C3=C(Nc4ncnn42)c2ccccc2CC3)cc(OC)c1OC (centres undefined)	35.0	1.5	0.1	24.8	30.5	65.9*	67.3*	130.6*
COc1cnc(-c2ccccn2)nc1N(C)C	81.1*	44.8	10.4	48.0	6.1	72.2*	79.0*	42.4*
O=C1NCCc2c1[nH]c1ccc([N+](=O)[O-])cc21	-10.7	-2.4	4.1	-15.5	-0.5	47.9	.	.
O=C(N/N=C/c1ccccc1Cl)c1[nH]c2ccc(Br)cc2c1-c1ccccc1	68.4	68.0	15.4	41.8	?	88.6*	75.0*	106.2*
COc1ccccc1N(Cc1ccccc1)S(=O)(=O)c1cccc(C(=O)Nc2ccccn2)c1	5.2	32.3	20.6	35.5	0.9	66.6*	60.5*	91.0*
COc1ccccc1C(=O)Nc1ccc2c(c1)nc(CCNC(=O)c1ccco1)n2C	7.8	.	2.8	-17.3	9.0	67.4*	52.5*	66.0*
Cc1ccccc1Oc1cc(NC(=O)Cn2cnc([N+](=O)[O-])c2)cc([N+](=O)[O-])c1	0.6	5.7	7.4	50.2	21.2	37.4	.	.
CN(C)Cc1c(O)ccc2c1O/C(=C\C=C\c1ccccc1)C2=O	-27.4	51.1	8.5	-9.9	5.5	100.5*	72.3*	21.1
COc1ccc(C(=O)/C(=C\c2ccco2)N2C=CC=CC2=C(C#N)C#N)cc1	94.0*	52.9	15.9	51.7	26.3	100.4*	99.3*	51.2*
Cc1cccc(OC(=O)Cn2c(C(F)(F)F)nc3ccccc32)c1	-5.5	-5.1	6.3	-4.4	3.1	7.8	.	.
O=[N+]([O-])c1ccc(N=Nc2ccc(O)cc2O)cc1	66.6	82.6*	29.2	45.4	10.2	97.6*	56.3*	29.5
COc1ccc(Oc2c(O)c3ccccc3n(C)c2=O)cc1	0.1	-8.9	-11.8	-16.3	6.9	1.1	.	.
CCCN(CCC)CCNC(=O)C1CCN(Cc2nc(-c3ccc(Cl)cc3)oc2C)CC1	5.4	6.9	10.5	72.5*	12.6	87.8*	79.3*	30.3
SMILES	Beta cell apopt	CSC inhib	NALP3 yeast inh	T cruzi inh	Calb FLC	Mdm2-MdmX inh	Mdm2 MdmX conf	Full FLuc ctr
CCOc1ccc(NC(=O)COC(=O)CC2CCCCC2)cc1	-3.5	.	11.9	.	.	4.0	.	.
CCC(=O)Nc1cc2nn(-c3ccc(OC)cc3)nc2cc1C	.	.	19.2	-3.8	-8.5	-24.2	.	.
CCCn1nc([N+](=O)[O-])c(C(C#N)c2nc3ccccc3s2)c(Cl)c1=O (centres undefined)	32.7	98.3*	-21.2	1.4	99.1*	80.3*	73.8*	56.8*
Cc1cc(N2O[C@]34C=C[C@]25C[C@@H](O)CC[C@]5(C)C3CC[C@]2(C)[C@@H]([C@H](C)/C=C/[C@H](C)C(C)C)CC[C@H]24)no1 (some centres undefined)	.	.	.	.	.	90.7*	-49.8	.
CCC(=O)Nc1cc2nn(-c3ccc(C)cc3)nc2cc1C	-11.6	-3.1	2.0	-1.5	-9.6	66.5*	67.2*	145.8*
O=C(C[C@@H]1C/C=C\C[C@@H](Cc2ccc(F)cc2)C(=O)OC[C@@H](Cc2ccccc2)NC1=O)N[C@H](CO)Cc1ccccc1	0.7	6.8	30.2	.	.	80.1*	66.5*	40.6*
Cc1cc(NC(=O)c2cc(-c3ccccn3)nc3c(Cl)cccc23)no1	1.0	6.2	18.3	-6.7	-0.1	23.1	.	.
Cc1ccc(C(=O)C(C(=O)/C=C/c2ccccc2)=C2SCCCS2)cc1	.	?	20.8	59.2*	8.7	98.0*	89.8*	54.1*
O=[N+]([O-])c1cc(CN2CCCC2)c2cccnc2c1O	4.7	33.5	.	.	.	.	.	.
NS(=O)(=O)c1ccc(N/N=C/c2cn(-c3ccccc3)nc2-c2cccs2)c([N+](=O)[O-])c1	108.2*	96.0*	14.7	67.4*	-6.7	96.0*	15.4	.
CCn1c(CCn2ccnc2C)n[nH]c1=S	1.7	1.5	2.2	-5.7	-22.6	6.4	.	.
COc1ccc(C2=CC(c3ccc(F)cc3)n3nnnc3N2)cc1 (centres undefined)	-1.6	-5.4	8.1	-19.4	19.7	3.5	.	.
CC(=O)N1CCCC(C(=O)c2ccc3c4c(cccc24)CC3)C1 (centres undefined)	-0.9	10.8	10.7	-8.4	17.2	-23.0	.	.
S=C(Nc1cccc(Cl)c1)N(CCCN1CCCC1)Cc1cccn1Cc1ccc(Cl)cc1	19.9	96.0*	31.6	53.4	-5.0	61.9*	33.1	.
CC(C)n1nnnc1SCC(=O)NCCc1ccccc1	5.6	-7.1	-10.9	-3.3	-8.1	5.8	.	.

Source: PubChem BioAssay (several laboratories)
